Source: ChEMBL document CHEMBL4428047 (J Med Chem, 2016)
In brackets after ≈: the same amount, converted by molar mass.

Legend:
[1] = Clearance in rat liver microsomes assessed as drug turnover level at 1 uM incubated for 30 mins in presence of NADPH; format: ADME, Microsome; details: read-out: CLH
Method in brief: (§1)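 Parent compound at 1 µM incubated with liver microsomes (0.25 mg/mL) in 66.7 mM potassium phosphate with 1 mM NADPH, 37 °C, 30 min; % turnover measured by LC/MS.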

[2] = Clearance in human liver microsomes assessed as drug turnover level at 1 uM incubated for 30 mins in presence of NADPH; format: ADME, Microsome; details: read-out: CLH; method in brief: as §1
[3] = Apparent permeability in LLC-PK1 cells by LC-MS method; format: ADME, cell-based, Sus scrofa; details: pig
Method in brief: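 Passive permeability across LLCPK1 monolayers; apparent permeability (Papp) obtained by mass balance with LC/MS quantitation.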

[4] = Aqueous equilibrium solubility at room temperature after 72 hrs at pH 7.4 by HPLC; format: physicochemical; details: buffer
[5] = Clearance in Sprague-Dawley rat at 0.5 mg/kg, iv by LC-MS method; format: ADME, organism-based; details: in vivo
Method in brief: (§2)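 Male Sprague-Dawley rats, two animals per study, dosed IV at 0.5 mg/kg as a solution in 100% DMSO. Unbound clearance calculated as total clearance divided by rat plasma fraction unbound (CLu = CL/fu).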

[6] = Oral bioavailability in Sprague-Dawley rat at 2 mg/kg by LC-MS method; format: ADME, organism-based; details: in vivo
[7] = Unbound clearance in Sprague-Dawley rat at 0.5 mg/kg, iv by LC-MS method; format: ADME, organism-based; details: in vivo; method in brief: as §2

For `C[C@H](Nc1ncnc(N)c1C#N)c1nc2ccc(F)cc2c(-c2ccccn2)c1-c1ccccn1`, the microsomal CLint at 1 µM [1] was 16 µL/min/mg and the microsomal CLint at 1 µM [2] was 47 µL/min/mg.
For `CNCCNC(=O)c1c(-c2ccccc2)c([C@H](C)Nc2ncnc(N)c2C#N)nc2ccc(F)cc12`, the microsomal CLint at 1 µM [1] was < 14 µL/min/mg and the microsomal CLint at 1 µM [2] was < 14 µL/min/mg.
For `CNC(=O)c1c(-c2ccccn2)c([C@H](C)Nc2ncnc(N)c2C#N)nc2cccc(F)c12`, the Papp [3] was 8 ×10⁻⁶ cm/s, the microsomal CLint at 1 µM [1] was < 14 µL/min/mg and the solubility thermodynamic at 72 h [4] was 200 µg/mL (≈ 452 µM). For the same compound, the microsomal CLint at 1 µM [2] was < 14 µL/min/mg, the clearance [5] was 11.7 mL/min/kg and the bioavailability [6] was 29%. It also gave a CL free [7] of 67 mL/min/kg.
`C[C@H](Nc1ncnc(N)c1C#N)c1nc2ccc(F)cc2c(C(=O)N2CCS(=O)(=O)CC2)c1-c1ccccc1` showed a microsomal CLint at 1 µM [1] of 78 µL/min/mg and a microsomal CLint at 1 µM [2] of 62 µL/min/mg.
With `C[C@H](Nc1ncnc(N)c1C#N)c1nc2ccc(F)cc2c(C(=O)N2CCNCC2)c1-c1ccccc1` the microsomal CLint at 1 µM [1] was 50 µL/min/mg, the microsomal CLint at 1 µM [2] was 82 µL/min/mg and the clearance [5] was 15 mL/min/kg. For the same compound, the CL free [7] was 1000 mL/min/kg.
With `CC(C)NC(=O)c1c(-c2ccccc2)c([C@H](C)Nc2ncnc(N)c2C#N)nc2ccc(F)cc12` the microsomal CLint at 1 µM [1] was < 14 µL/min/mg and the microsomal CLint at 1 µM [2] was 51 µL/min/mg.
In the case of `CCNC(=O)c1c(-c2ccccc2)c([C@H](C)Nc2ncnc(N)c2C#N)nc2ccc(F)cc12`, the microsomal CLint at 1 µM [1] is reported as < 14 µL/min/mg and the microsomal CLint at 1 µM [2] is reported as 22 µL/min/mg.
With `CNC(=O)c1c(-c2ccccn2)c([C@H](C)Nc2ncnc(N)c2C#N)nc2ccc(F)cc12` the Papp [3] was 14.6 ×10⁻⁶ cm/s, the microsomal CLint at 1 µM [1] was < 14 µL/min/mg and the solubility thermodynamic at 72 h [4] was 200 µg/mL (≈ 452 µM). For the same compound, the microsomal CLint at 1 µM [2] was < 14 µL/min/mg, the clearance [5] was 8.33 mL/min/kg and the bioavailability [6] was 70%. It also gave a CL free [7] of 38.3 mL/min/kg.
In the case of `CNC(=O)c1c(-c2ccccc2)c([C@H](C)Nc2ncnc(N)c2C#N)nc2ccc(F)cc12`, the microsomal CLint at 1 µM [1] is reported as 15 µL/min/mg, the microsomal CLint at 1 µM [2] is reported as < 14 µL/min/mg and the clearance [5] is reported as 8.33 mL/min/kg. For the same compound, the CL free [7] was 75 mL/min/kg.
For `CNCCNC(=O)c1c(-c2ccccn2)c([C@H](C)Nc2ncnc(N)c2C#N)nc2ccc(F)cc12`, the microsomal CLint at 1 µM [1] was < 14 µL/min/mg, the microsomal CLint at 1 µM [2] was 33 µL/min/mg and the clearance [5] was 16.7 mL/min/kg. The CL free [7] was 468 mL/min/kg.
Compound `C[C@H](Nc1ncnc(N)c1C#N)c1nc2ccc(F)cc2c(C(=O)N2CC(O)C2)c1-c1ccccc1` has a microsomal CLint at 1 µM [1] of 49 µL/min/mg and a microsomal CLint at 1 µM [2] of 40 µL/min/mg.
In the case of `C[C@H](Nc1ncnc(N)c1C#N)c1nc2ccc(F)cc2c(C(N)=O)c1-c1ccccc1`, the microsomal CLint at 1 µM [1] is reported as < 14 µL/min/mg, the microsomal CLint at 1 µM [2] is reported as < 14 µL/min/mg and the clearance [5] is reported as 10 mL/min/kg.
In the case of `C[C@H](Nc1ncnc(N)c1C#N)c1nc2ccc(F)cc2c(C(=O)N(C)C)c1-c1ccccc1`, the microsomal CLint at 1 µM [1] is reported as 426 µL/min/mg and the microsomal CLint at 1 µM [2] is reported as 198 µL/min/mg.
In the case of `CCNC(=O)c1c(-c2ccccn2)c([C@H](C)Nc2ncnc(N)c2C#N)nc2ccc(F)cc12`, the microsomal CLint at 1 µM [1] is reported as < 14 µL/min/mg, the microsomal CLint at 1 µM [2] is reported as < 14 µL/min/mg and the clearance [5] is reported as 3.33 mL/min/kg. It also gave a CL free [7] of 102 mL/min/kg.
`CC(Nc1ncnc(N)c1C#N)c1nc2ccc(F)cc2c(C(=O)N2CCNCC2)c1-c1ccccn1` (racemic) showed a microsomal CLint at 1 µM [1] of 17 µL/min/mg and a microsomal CLint at 1 µM [2] of 24 µL/min/mg.
For `CC(Nc1ncnc(N)c1C#N)c1nc2ccc(F)cc2c(C(=O)N2CC(O)C2)c1-c1ccccn1` (racemic), the microsomal CLint at 1 µM [1] was < 14 µL/min/mg and the microsomal CLint at 1 µM [2] was < 14 µL/min/mg.
In the case of `C[C@H](Nc1ncnc2[nH]cnc12)c1cc2ccc(F)cc2nc1-c1ccccn1` [AMG-319], the Papp [3] is reported as 30 ×10⁻⁶ cm/s, the microsomal CLint at 1 µM [1] is reported as < 14 µL/min/mg and the solubility thermodynamic at 72 h [4] is reported as > 200 µg/mL. The microsomal CLint at 1 µM [2] was < 14 µL/min/mg, the clearance [5] was 5 mL/min/kg and the bioavailability [6] was 54%. The CL free [7] was 45 mL/min/kg.
